Measurements reported in ChEMBL document CHEMBL4028811, “Discovery of 2-substituted 1H-benzo[d]immidazole-4-carboxamide derivatives as novel poly(ADP-ribose)polymerase-1 inhibitors with in vivo anti-tumor activity” (Eur J Med Chem, 2017).

Legend:
[1] = molecular target: T1, Poly [ADP-ribose] polymerase 1 (Homo sapiens, UniProt P09874); assay: Inhibition of recombinant human PARP1 expressed in Escherichia coli BL21(DE3) using histone as substrate measured after 1 hr in presence of biotinylated NAD+ by ELISA
[2] = molecular target: T1, Poly [ADP-ribose] polymerase 1; assay: Inhibition of recombinant human PARP1 expressed in Escherichia coli BL21(DE3) using sheared DNA as substrate measured after 1 hr in presence of NAD+
[3] = molecular target: T1, Poly [ADP-ribose] polymerase 1; assay: Inhibition of PARP1 in human MX1 cells assessed as potentiation of temozolomide-induced cytotoxicity at 10 uM after 72 hrs by MTT assay relative to temozolomide alone; format: cell-based
Method in brief: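 MX-1 cells seeded at 2000/well and exposed for 72 h to TMZ (0–0.5 mmol/L) with or without PARP inhibitor fixed at 10 μmol/L. Survival read by MTT. PF50 = IC50 of TMZ alone / IC50 of TMZ + inhibitor.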

Homo sapiens = species on record: Homo sapiens; assay: Selectivity ratio of IC50 for recombinant human PARP2 to IC50 for recombinant human PARP1
Method in brief: (§1)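 Human recombinant PARP2 (and PARP1) expressed and purified, inhibition measured by ELISA, with AZD2281 as positive control. IC50 from concentration–response fitting.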

[4] = molecular target: Poly [ADP-ribose] polymerase 2 (Homo sapiens, UniProt Q9UGN5); assay: Inhibition of recombinant human PARP2 expressed in Escherichia coli BL21(DE3) using histone as substrate measured after 1 hr in presence of biotinylated NAD+ by ELISA; method in brief: as §1
MX1 [5] = assay: Anti-tumor activity against human MX1 cells xenografted in BALB/c mouse assessed as tumor weight at 50 mg/kg, po administered once daily via gavage for 5 days measured after 11 days in presence of temozolomide (reference value: 4.09 +/- 0.64 g); format: functional
Method in brief: (§2)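 Female athymic BALB/c nude mice, 8–10 weeks old, implanted s.c. with 1×10^6 MX-1 cells in 0.1 mL PBS. Day 6: grouped at 6/group, tumors 100–300 mm³. Oral gavage once daily. TMZ 50 mg/kg/day for 5 days; single-agent test compound 50 mg/kg/day for 10 days; combinations both orally for 5 days. Body weight and tumor volume measured twice weekly; euthanized day 11.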

MX1 [6] = assay: Anti-tumor activity against human MX1 cells xenografted in BALB/c mouse assessed as tumor growth inhibition at 25 mg/kg, po administered once daily via gavage for 5 days measured after 11 days in presence of temozolomide relative to control; format: functional; method in brief: as §2
MX1 [7] = assay: Anti-tumor activity against human MX1 cells xenografted in BALB/c mouse assessed as tumor growth inhibition at 25 mg/kg, po administered once daily via gavage for 5 days measured after 11 days in presence of temozolomide relative to temozolomide; format: functional; method in brief: as §2
MX1 [8] = assay: Anti-tumor activity against human MX1 cells xenografted in BALB/c mouse assessed as tumor growth inhibition at 50 mg/kg, po administered once daily via gavage for 5 days measured after 11 days in presence of temozolomide relative to control; format: functional; method in brief: as §2
MX1 [9] = assay: Anti-tumor activity against human MX1 cells xenografted in BALB/c mouse assessed as tumor growth inhibition at 50 mg/kg, po administered once daily via gavage for 10 days measured after 11 days relative to control; format: functional; method in brief: as §2
MX1 [10] = assay: Anti-tumor activity against human MX1 cells xenografted in BALB/c mouse assessed as tumor growth inhibition at 50 mg/kg, po administered once daily via gavage for 5 days measured after 11 days in presence of temozolomide relative to temozolomide; format: functional; method in brief: as §2
Mus musculus [11] = assay: Toxicity in BALB/c mouse assessed as change in body weight at 25 mg/kg, po administered once daily via gavage for 5 days in presence of temozolomide measured twice every week up to 11 days (reference value: 5.32 g); format: organism-based; conditions: in vivo; method in brief: as §2
Mus musculus [12] = assay: Toxicity in BALB/c mouse assessed as change in body weight at 50 mg/kg, po administered once daily via gavage for 10 days measured twice every week up to 11 days (reference value: 5.32 g); format: organism-based; conditions: in vivo; method in brief: as §2
MX1 [13] = assay: Anti-tumor activity against human MX1 cells xenografted in BALB/c mouse assessed as tumor weight at 25 mg/kg, po administered once daily via gavage for 5 days measured after 11 days in presence of temozolomide (reference value: 4.09 +/- 0.64 g); format: functional; method in brief: as §2
Mus musculus [14] = assay: Toxicity in BALB/c mouse assessed as change in body weight at 50 mg/kg, po administered once daily via gavage for 5 days in presence of temozolomide measured twice every week up to 11 days (reference value: 5.32 g); format: organism-based; conditions: in vivo; method in brief: as §2
MX1 [15] = assay: Anti-tumor activity against human MX1 cells xenografted in BALB/c mouse assessed as tumor weight at 50 mg/kg, po administered once daily via gavage for 10 days measured after 11 days (reference value: 4.09 +/- 0.64 g); format: functional; method in brief: as §2
[16] = Mus musculus, MX1, po, read-out: TGI

Sequence of Poly [ADP-ribose] polymerase 2 (Q9UGN5 whole entry): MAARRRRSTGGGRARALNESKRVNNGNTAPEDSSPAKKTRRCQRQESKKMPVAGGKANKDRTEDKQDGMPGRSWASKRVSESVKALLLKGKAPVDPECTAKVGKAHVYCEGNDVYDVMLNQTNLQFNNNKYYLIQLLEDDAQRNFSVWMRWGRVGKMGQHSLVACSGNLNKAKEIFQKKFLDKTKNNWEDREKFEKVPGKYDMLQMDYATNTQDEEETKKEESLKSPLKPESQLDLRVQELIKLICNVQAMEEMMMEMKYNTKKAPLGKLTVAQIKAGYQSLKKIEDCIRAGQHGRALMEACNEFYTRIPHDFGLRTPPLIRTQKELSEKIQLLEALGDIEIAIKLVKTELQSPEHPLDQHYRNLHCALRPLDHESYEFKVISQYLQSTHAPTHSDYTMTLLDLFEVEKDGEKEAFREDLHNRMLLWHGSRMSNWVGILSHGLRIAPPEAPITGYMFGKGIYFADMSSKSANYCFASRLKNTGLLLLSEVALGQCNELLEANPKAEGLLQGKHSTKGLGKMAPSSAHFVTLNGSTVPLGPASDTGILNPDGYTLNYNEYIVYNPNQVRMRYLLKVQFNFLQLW
T1 sequence (P09874 whole entry): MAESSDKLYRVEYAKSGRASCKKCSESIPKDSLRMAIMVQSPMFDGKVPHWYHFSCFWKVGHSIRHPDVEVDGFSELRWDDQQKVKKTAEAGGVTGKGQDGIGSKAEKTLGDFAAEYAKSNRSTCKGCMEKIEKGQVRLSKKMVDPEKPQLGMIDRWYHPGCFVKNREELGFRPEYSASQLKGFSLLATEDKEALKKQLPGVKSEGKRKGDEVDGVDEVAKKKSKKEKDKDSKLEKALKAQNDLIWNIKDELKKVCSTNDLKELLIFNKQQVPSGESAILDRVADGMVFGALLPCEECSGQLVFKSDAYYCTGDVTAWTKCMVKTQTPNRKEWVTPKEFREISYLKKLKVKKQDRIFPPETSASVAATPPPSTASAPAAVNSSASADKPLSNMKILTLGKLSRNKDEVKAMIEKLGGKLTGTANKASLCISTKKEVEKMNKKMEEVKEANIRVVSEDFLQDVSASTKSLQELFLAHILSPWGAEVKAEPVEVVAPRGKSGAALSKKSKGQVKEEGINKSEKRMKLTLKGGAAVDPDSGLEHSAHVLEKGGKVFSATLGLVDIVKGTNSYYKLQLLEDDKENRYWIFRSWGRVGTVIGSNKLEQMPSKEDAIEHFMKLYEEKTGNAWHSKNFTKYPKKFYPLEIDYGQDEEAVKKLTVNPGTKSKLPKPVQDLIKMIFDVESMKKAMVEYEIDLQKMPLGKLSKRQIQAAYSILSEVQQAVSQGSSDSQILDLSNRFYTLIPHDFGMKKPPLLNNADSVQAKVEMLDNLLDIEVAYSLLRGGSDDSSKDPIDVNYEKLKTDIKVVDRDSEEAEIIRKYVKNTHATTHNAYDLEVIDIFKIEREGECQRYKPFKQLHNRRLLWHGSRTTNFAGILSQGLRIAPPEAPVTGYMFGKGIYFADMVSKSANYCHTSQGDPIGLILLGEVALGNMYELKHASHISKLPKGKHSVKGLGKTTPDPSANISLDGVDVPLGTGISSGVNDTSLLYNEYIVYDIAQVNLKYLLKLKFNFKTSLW

Q: For CC(C)(C)OC(=O)NC1CCN(C(=O)c2nc3c(C(N)=O)cccc3[nH]2)C1 (configuration not stated), which IC50 [1] is on record?
A: 857 nM

Q: How did the IC50 [1] turn out when CC(C)(C)OC(=O)N1CCC(NC2CCN(C(=O)c3nc4c(C(N)=O)cccc4[nH]3)CC2)CC1 was run?
A: 250 nM

Q: With CC(C)(C)OC(=O)N1CCC(NC(=O)c2nc3c(C(N)=O)cccc3[nH]2)C1 (configuration not stated) as the molecule, how does the IC50 [2] read?
A: 1810 nM

Q: Which IC50 [1] does the source give for CCC(CC)N1CCC(NC(=O)c2nc3c(C(N)=O)cc(F)cc3[nH]2)CC1 here?
A: 30 nM

Q: What does the source list for NC(=O)c1cccc2[nH]c(C(=O)N3CCC(NC4CCCCC4)C3)nc12 (configuration not stated)?
A: PF50 [3]: 4.17; IC50 [1]: 75 nM; Ratio IC50 (Homo sapiens): < 10; IC50 [4]: 91 nM

Q: CCC(CC)N1CCC(NC(=O)c2nc3c(C(N)=O)cccc3[nH]2)CC1 was tested. Which IC50 [1] did it give?
A: 302 nM

Q: Which IC50 [1] does the source give for CCC(=O)N1CCN(C(=O)c2nc3c(C(N)=O)cccc3[nH]2)CC1 here?
A: > 100 nM

Q: Which PF50 [3] does the source give for NC(=O)c1cc(F)cc2[nH]c(C(=O)N3CCC(N)C3)nc12 (configuration not stated) here?
A: 1.07

Q: And the IC50 [1]?
A: 12 nM

Q: What about the Ratio IC50 (Homo sapiens) of the same molecule?
A: < 10

Q: What about the IC50 [4] of the same molecule?
A: 19 nM

Q: How did the IC50 [2] turn out when CC(C)(C)OC(=O)N1CCCC(NC(=O)c2nc3c(C(N)=O)cccc3[nH]2)C1 (configuration not stated) was run?
A: 1150 nM

Q: How did the IC50 [1] turn out when CC(C)(C)OC(=O)N1CCC(N2CCC(NC(=O)c3nc4c(C(N)=O)cccc4[nH]3)CC2)CC1 was run?
A: 868 nM

Q: NC(=O)c1cccc2[nH]c(C(=O)NC3CCN(C4CCNCC4)CC3)nc12 was tested. Which IC50 [1] did it give?
A: 316 nM

Q: Which IC50 [1] does the source give for CC[C@@H]1CN(C(=O)c2nc3c(C(N)=O)cccc3[nH]2)CCN1C(=O)OC(C)(C)C here?
A: > 100 nM

Q: With NC(=O)c1cccc2[nH]c(C(=O)NC3CCN(C(=O)C(F)(F)F)CC3)nc12 as the molecule, how does the IC50 [1] read?
A: 83 nM

Q: With CCC(=O)NC1CCN(C(=O)c2nc3c(C(N)=O)cccc3[nH]2)C1 (configuration not stated) as the molecule, how does the IC50 [1] read?
A: 83 nM

Q: With CCN1CCC(NC(=O)c2nc3c(C(N)=O)cccc3[nH]2)CC1 as the molecule, how does the IC50 [1] read?
A: 40 nM

Q: For CC(C)(C)OC(=O)NC1CCN(C(=O)c2nc3c(C(N)=O)cc(F)cc3[nH]2)C1 (configuration not stated), which IC50 [1] is on record?
A: > 100 nM

Q: For NC(=O)c1cccc2[nH]c(C(=O)NC3CCN(CC4CC4)CC3)nc12, which PF50 [3] is on record?
A: 3.53

Q: And the IC50 [1]?
A: 108 nM

Q: And the Ratio IC50 (Homo sapiens)?
A: < 10

Q: What about the IC50 [4] of the same molecule?
A: 130 nM

Q: CC(C)(C)CN1CCC(NC(=O)c2nc3c(C(N)=O)cc(F)cc3[nH]2)CC1 was tested. Which Activity (MX1 [5]) did it give?
A: 0.5 g

Q: What about the T/C (MX1 [6]) of the same molecule?
A: 36%

Q: And the inhibition in vivo at 25 mg/kg (MX1 [6]; [16])?
A: 64%

Q: And the T/C (MX1 [7])?
A: 94%

Q: And the inhibition in vivo at 25 mg/kg (MX1 [7]; [16])?
A: 6%

Q: What about the T/C (MX1 [8]) of the same molecule?
A: 12%

Q: What about the inhibition in vivo at 50 mg/kg (MX1 [8]; [16]) of the same molecule?
A: 88%

Q: What about the T/C (MX1 [9]) of the same molecule?
A: 91%

Q: And the inhibition in vivo at 50 mg/kg (MX1 [9]; [16])?
A: 9%

Q: What about the T/C (MX1 [10]) of the same molecule?
A: 32%

Q: What about the inhibition in vivo at 50 mg/kg (MX1 [10]; [16]) of the same molecule?
A: 68%

Q: And the Activity (Mus musculus [11])?
A: 0.23 g

Q: And the PF50 [3]?
A: 7.1

Q: What about the IC50 [1] of the same molecule?
A: 17 nM

Q: What about the Ratio IC50 (Homo sapiens) of the same molecule?
A: < 10

Q: And the Activity (Mus musculus [12])?
A: 5 g

Q: And the Activity (MX1 [13])?
A: 1.47 g

Q: And the Activity (Mus musculus [14])?
A: -0.79 g

Q: And the Activity (MX1 [15])?
A: 3.73 g

Q: What about the IC50 [4] of the same molecule?
A: 74 nM

Q: With CCCN1CCC(NC(=O)c2nc3c(C(N)=O)cccc3[nH]2)CC1 as the molecule, how does the IC50 [1] read?
A: 49 nM

Q: For CC(C)(C)OC(=O)N1CCC(NC2CCN(C(=O)c3nc4c(C(N)=O)cccc4[nH]3)C2)CC1 (configuration not stated), which IC50 [1] is on record?
A: 1190 nM

Q: NC(=O)c1cccc2[nH]c(C(=O)N3CCNC(=O)C3)nc12 was tested. Which IC50 [1] did it give?
A: 29 nM

Q: For NC(=O)c1cc(F)cc2[nH]c(C(=O)N3CCNC(=O)C3)nc12, which IC50 [1] is on record?
A: 15 nM

Q: Which IC50 [1] does the source give for CC(C)(C)OC(=O)NC1CCN(C(=O)c2nc3c(C(N)=O)cc(F)cc3[nH]2)CC1 here?
A: 80 nM

Q: With NC(=O)c1cccc2[nH]c(C(=O)N3C[C@H]4CCCN[C@H]4C3)nc12 as the molecule, how does the IC50 [1] read?
A: 116 nM

Q: CC(C)(C)CN1CCC(NC(=O)c2nc3c(C(N)=O)cccc3[nH]2)CC1 was tested. Which IC50 [1] did it give?
A: 41 nM

Q: Which IC50 [1] does the source give for NC(=O)c1cccc2[nH]c(C(=O)N3CCC(NC4CCNCC4)C3)nc12 (configuration not stated) here?
A: 60 nM

Q: With NC(=O)c1cccc2[nH]c(C(=O)NC3CCCNC3)nc12 (configuration not stated) as the molecule, how does the IC50 [2] read?
A: 199 nM

Q: With NC(=O)c1cccc2[nH]c(C(=O)NC3CCNC3)nc12 (configuration not stated) as the molecule, how does the IC50 [2] read?
A: 343 nM

Q: Which IC50 [1] does the source give for CC(C)(C)OC(=O)N1CCN(C(=O)c2nc3c(C(N)=O)cccc3[nH]2)CC1 here?
A: 152 nM
